Series [1] deals with HeLa. The series is described as follows: Photocytotoxicity against human HeLa cells assessed as reduction in cell viability at 2.5 x 10^-4 mol/L preincubated for 24 hrs followed by irradiation with 365 nm UVA-LED light for 60 mins and measured after 24 hrs by CCK-8 assay. Format: functional, cell-based. Summed up: (§1)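 Salt-stained HeLa cells were irradiated with UVA-LED for 10, 30 or 60 min. Viability was read immediately after irradiation, or after a further 24 h at 37 °C in the dark. Irradiated cells without salt served as control.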
Background: Tetrazolium dyes change colour on reduction, which living cells bring about.

In series [2] the test system is Enterobacteria phage phiX174. The series is described as follows: Induction of DNA cleavage in supercoiled phiX174 RF I DNA assessed as DNA photo cleavage irradiated with 365 nm UVA-LED light in presence of NaN3 measured up to 60 mins by RE-DYE based agarose gel electrophoresis method. The procedure, abridged: (§2)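 Supercoiled ΦX174 RF I DNA in TE, with the salt in H2O, was irradiated with UVA-LED for 1, 10, 30, 60 or 180 min. A DNA-only irradiated control was included. Scavenger runs added 1.0 × 10–3 mol L–1 NaN3, KI, DMSO or t-BuOH with 60 min irradiation. Samples were resolved on 0.9% agarose in TAE (40 mmol L–1 Tris-acetate, 1 mmol L–1 EDTA, pH 8.0), and supercoiled (Form I) versus nicked circular (Form II) bands were scored.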

Series [3] can be described thus: Drug distribution in human HeLa cells cytoplasm assessed as increase in super oxide anion level at 2.5 x 10^-4 mol/L preincubated for 24 hrs followed by irradiation with 365 nm UVA-LED light measured at 5 mins interval for 30 mins by MitoROS stress marker based laser confocal microscopic analysis. Format: ADME, subcellular. To be noted: 0.5 h, 250 µM. Summed up:
(§3)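 Live HeLa cells, with or without the salt, were loaded with OxiORANGE (hydroxyl radical) or MitoROS 580 (superoxide) and imaged during UV irradiation for 30 min. Blue fluorescence was taken through a DAPI filter and red through a TRITC filter. Intensities were quantified at endosomal positions, in cytoplasm and for the red probe.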

Series [4] has as its system HeLa. As to the kind of experiment: Antiproliferative against human HeLa cells assessed as reduction in cell viability after 24 hrs by CCK-8 assay. Format: functional, cell-based. The procedure, abridged: (§4)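 HeLa viability was read by CCK-8 after 1 h (acute) or 24 h (subacute) incubation with a concentration series of the salt. The top concentration was 2.5 × 10–4 mol L–1, limited by water solubility. IC50 was estimated, not determined.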

For series [5], the system named is Enterobacteria phage phiX174. As to the kind of experiment: Induction of DNA cleavage in supercoiled phiX174 RF I DNA assessed as DNA photo cleavage irradiated with 365 nm UVA-LED light in presence of DMSO measured up to 60 mins by RE-DYE based agarose gel electrophoresis method. Summed up: as §2
Series [6] deals with Enterobacteria phage phiX174. As to the kind of experiment: Induction of DNA cleavage in supercoiled phiX174 RF I DNA assessed as formation of nicked circular DNA in presence of UVA-LED irradiation with 365 nm light after 10 mins by RE-DYE based agarose gel electrophoresis method. Summed up:
as §2

Series [7] has as its system HeLa. As to the kind of experiment: Induction of mitochondrial depolarization in human HeLa cells assessed at 2.5 x 10^-4 mol/L preincubated for 24 hrs followed by irradiation with 365 nm UVA-LED for 30 mins under hypoxic conditions by JC-1 staining based inverted microscopic analysis. Format: functional, cell-based. Summed up: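 The JC-1 mitochondrial membrane potential assay was run on salt-stained HeLa cells under UVA-LED irradiation in hypoxic conditions.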

Series [8] deals with HeLa. As to the kind of experiment: Photocytotoxicity against human HeLa cells assessed as reduction in cell viability at 2.5 x 10^-4 mol/L preincubated for 24 hrs followed by irradiation with 365 nm UVA-LED light after 10 mins by CCK-8 assay. In kind it is functional, cell-based. Summed up: as §1
Series [9] has as its system HeLa. The series is described as follows: Antiproliferative against human HeLa cells assessed as reduction in cell viability at 2.5 x 10^-4 mol/L after 24 hrs by CCK-8 assay. Format: functional, cell-based. The procedure, abridged: as §4
Series [10] in a line: Drug localization in human HeLa cells mitochondria at 2.5 x 10^-4 mol/L incubated for 24 hrs by Mitotracker Red staining based inverted microscopic analysis. Format: ADME. To be noted: 250 µM. The procedure, abridged:
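HeLa cells were stained with the salt and a mitochondrial marker, either without UVA-LED or with marker incubation after 30 min of UVA-LED irradiation. Overlap of cyan and red fluorescence was assessed.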

A short description of series [11]: Drug localization in endosomes of human HeLa cells assessed as co-localization of compound with endosome at 2.5 x 10^-4 mol/L after 24 hrs in presence of endocytosis marker Alexa Fluor 594-conjugated dextran by fluorescence based inverted microscopic analysis. Format: ADME, subcellular. To be noted: 250 µM. The procedure, abridged: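 HeLa cells were co-incubated with the salt and an endocytosis marker at 37 °C, 5% CO2, for 24 h. Imaging used bright field, cyan fluorescence through a WU filter and red marker fluorescence through a WIY filter, and the images were merged to assess colocalization.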

Series [12] can be described thus: Drug distribution in human HeLa cells cytoplasm assessed as decrease in dot shaped cyan signals at 2.5 x 10^-4 mol/L after 24 hrs in presence of endocytosis marker Alexa Fluor 594-conjugated dextran followed by irradiation with 365 nm UVA-LED for 10 to 30 mins by fluorescence based inverted microscopic analysis. The following applies: 250 µM.
The subject of series [13] is Enterobacteria phage phiX174. As to the kind of experiment: Induction of DNA cleavage in supercoiled phiX174 RF I DNA assessed as DNA photo cleavage irradiated with 365 nm UVA-LED light in presence of t-BuOH measured up to 60 mins by RE-DYE based agarose gel electrophoresis method. Summed up: as §2
Series [14] relates to Enterobacteria phage phiX174. The series is described as follows: Induction of DNA cleavage in supercoiled phiX174 RF I DNA assessed as cleavage of supercoiled DNA in presence of UVA-LED irradiation with 365 nm light after 60 mins by RE-DYE based agarose gel electrophoresis method relative to control. The procedure, abridged: as §2
Series [15] relates to HeLa. As to the kind of experiment: Antiproliferative activity against human HeLa cells assessed as reduction in cell viability by measuring mitochondrial damage at 2.5 x 10^-4 mol/L preincubated for 24 hrs followed by irradiation with 365 nm UVA-LED light after 30 mins by inverted microscopic analysis. Format: functional, cell-based.
The subject of series [16] is Enterobacteria phage phiX174. The series is described as follows: Induction of DNA cleavage in supercoiled phiX174 RF I DNA assessed as DNA photo cleavage irradiated with 365 nm UVA-LED light in presence of KI measured up to 60 mins by RE-DYE based agarose gel electrophoresis method. The procedure, abridged: as §2
The test system of series [17] is Enterobacteria phage phiX174. The series is described as follows: Induction of DNA cleavage in supercoiled phiX174 RF I DNA assessed as formation of nicked circular DNA irradiated with 365 nm UVA-LED light under N2 condition measured up to 60 mins by RE-DYE based agarose gel electrophoresis method.
The nature of series [18]: Drug distribution in human HeLa cell cytoplasm assessed as increase in hydroxyl radical at 2.5 x 10^-4 mol/L preincubated for 24 hrs followed by irradiation with 365 nm UVA-LED light measured at 5 mins interval for 30 mins by OxiORANGE stress marker based laser confocal microscopic analysis. Format: ADME, subcellular. To be noted: 0.5 h, 250 µM. The procedure, abridged:
as §3

Series [19] relates to HeLa. The series is described as follows: Antiproliferative against human HeLa cells assessed as reduction in cell viability at 0.08 x 10^-4 mol/L to 1.25 x 10^-4 mol/L after 24 hrs by CCK-8 assay. In kind it is functional, cell-based. The procedure, abridged: as §4
In series [20] the test system is HeLa. The series is described as follows: Induction of mitochondrial depolarization in human HeLa cells assessed at 2.5 x 10^-4 mol/L preincubated for 24 hrs followed by irradiation with 365 nm UVA-LED for 30 mins by JC-1 staining based inverted microscopic analysis. In kind it is functional, cell-based. Summed up: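 Mitochondrial membrane potential was assessed by JC-1 in HeLa cells with or without the salt after UVA-LED irradiation for 0, 30 or 60 min. FCCP served as the depolarization positive control. Imaging used WIY and WU filters plus bright field.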

Series [21] relates to HeLa. The series is described as follows: Photocytotoxicity against human HeLa cells assessed as reduction in cell viability at 2.5 x 10^-4 mol/L preincubated for 24 hrs followed by irradiation with 365 nm UVA-LED light after 30 mins by CCK-8 assay. Format: functional, cell-based. Summed up: as §1
For series [22], the system named is HeLa. As to the kind of experiment: Photocytotoxicity against human HeLa cells assessed as reduction in cell viability at 2.5 x 10^-4 mol/L preincubated for 24 hrs followed by irradiation with 365 nm UVA-LED light after 60 mins by CCK-8 assay. Format: functional, cell-based. Summed up:
as §1

The source made the active and inactive calls. The rule behind the calls is not given here.

Regarding `C[n+]1c(-c2ccccc2)c2ccccn2c1-c1n2ccccc2c(-c2ccccc2)[n+]1C.[I-].[I-]`, the outcome (in the series on HeLa [1]; in series [2]; in series [5]; in [6]; with HeLa [9]; in [13]) was Active. The result (in the series on HeLa [15]; in series [16]; in [17]; in the series on HeLa [20]; with HeLa [21]; in the series on HeLa [22]) was Active. In addition, the Drug uptake entry in series [3] is recorded as “Active”; in [10], “Not Active”; in series [11] it was “Active”; in [12], “Active”; in [18] it was “Active”. Also, the IC50 entry in the series with HeLa [4] is “Nd(Insoluble)”. For the same compound, the outcome in the series with HeLa [7], in the series on HeLa [8] and with HeLa [19] was inactive. The Activity in series [14] stood at 100%.

These data come from ChEMBL document CHEMBL4396927, “Fluorescent Imidazo[1,5-a]pyridinium Salt for a Potential Cancer Therapy Agent” (ACS Med Chem Lett, 2019).
